Experimental data reported in PMC7931394 (ACS Omega, 2021).
Peptide text beside a SMILES is read from it.

Tests used:
Format in all cases: physicochemical
[1] = Turbidity measurement of temperature-dependent coacervation
Method in brief: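 Peptides were dissolved in pure water at various concentrations. Turbidity at 400 nm was followed while the temperature was raised or lowered at 0.5 °C/min starting from 5 °C. Each concentration was run at least three times. Tt was taken as the temperature at which turbidity reached half its maximum.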

[2] = Scanning electron microscopy of aggregates; conditions: 0.10 mg/mL aqueous solution incubated at 50 °C for 3 h (Figure S6)
Method in brief: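 Peptide in water at 0.1 mg/mL was incubated at 50 °C for 3 h, dropped on a cover glass and air-dried at 50 °C. The residue was rinsed gently three times with distilled water and air-dried again. Samples were platinum sputter-coated (5 nm) and imaged at 5.00 kV at 500× and 2000× magnification.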

[3] = Logarithmic fit of Tt against molar peptide concentration; conditions: pure water
Method in brief: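 Tt for each peptide was obtained by turbidity at 400 nm in pure water at several concentrations, measured at least three times per concentration. Tt was plotted against the logarithm of molar peptide concentration and fitted as a logarithmic function. C37 was obtained by logarithmic extrapolation to Tt = 37 °C. The concentration needed at 50 °C was computed from formula (1).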

SMILES: CC(C)[C@H](NC(=O)CNC(=O)[C@@H]1CCCN1C(=O)[C@H](Cc1ccccc1)NC(=O)CNC(=O)[C@@H](NC(=O)CNC(=O)[C@@H]1CCCN1C(=O)[C@H](Cc1ccccc1)NC(=O)CNC(=O)[C@@H](NC(=O)CNC(=O)[C@@H]1CCCN1C(=O)[C@@H](N)Cc1ccccc1)C(C)C)C(C)C)C(=O)NCC(N)=O [F3, H-(FPGVG)3-NH2] (H-FPGVGFPGVGFPGVG-NH2)
- coacervation (turbidity change on heating) ([1]; peptide 20–50 mg/mL in pure water, turbidity at 400 nm (Figure S2)): no coacervation

SMILES: CC(C)[C@H](NC(=O)CNC(=O)[C@@H]1CCCN1C(=O)[C@H](Cc1ccccc1)NC(=O)CNC(=O)[C@@H](NC(=O)CNC(=O)[C@@H]1CCCN1C(=O)[C@H](Cc1ccccc1)NC(=O)CNC(=O)[C@@H](NC(=O)CNC(=O)[C@@H]1CCCN1C(=O)[C@H](Cc1ccccc1)NC(=O)CNC(=O)[C@@H](NC(=O)CNC(=O)[C@@H]1CCCN1C(=O)[C@H](Cc1ccccc1)NC(=O)CNC(=O)[C@@H](NC(=O)CNC(=O)[C@@H]1CCCN1C(=O)[C@@H](N)Cc1ccccc1)C(C)C)C(C)C)C(C)C)C(C)C)C(=O)NCC(N)=O [F5, H-(FPGVG)5-NH2] (H-FPGVGFPGVGFPGVGFPGVGFPGVG-NH2)
- morphology by SEM [2]: spherical structures were not formed
- peptide concentration at which coacervation is exhibited / required ([1]; pure water, turbidity at 400 nm, 0.5 °C/min from 5 °C): at least 20 mg/mL
- concentration required to show coacervation at 50 °C ([3]; calculated with formula (1)): at least 8.09 mM
- C37 (peptide concentration to attain Tt at 37 °C) ([3]; logarithmic extrapolation of the Tt vs peptide concentration graph): 11.7 mM
